Test results published in ChEMBL document CHEMBL4049430, “Indazole-6-phenylcyclopropylcarboxylic Acids as Selective GPR120 Agonists with in Vivo Efficacy” (J Med Chem, 2017).

How the values were obtained:
[1] = target: Free fatty acid receptor 1 (Mus musculus) (UniProt Q76JU9); test: Agonist activity at mouse GPR40 expressed in HEK293 cells assessed as increase in intracellular calcium level after 5 mins by FLUO-4-AM dye-based FLIPR assay relative to control; format: functional, cell-based
Summary of the method: (§1)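 HEK293s cells stably expressing mouse GPR40 were seeded 24 h before assay and loaded for 1 h with calcium 3/Fluo-4 AM in HBSS, 20 mM HEPES, 0.01% BSA, 2.5 mM probenecid, pH 7.4. FLIPR Tetra took 10 baseline reads, then read for 5 min after addition. Runs were in duplicate, 9 points, 100 μM to 7 nM final, as % of maximal eladic acid control.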

[2] = target: T1, Free fatty acid receptor 4 (Homo sapiens) (UniProt Q5NUL3); test: Agonist activity at human GPR120 expressed in CHO-FlpIn cells after 15 mins by DMR assay relative to control; format: cell-based
T1 sequence (whole entry): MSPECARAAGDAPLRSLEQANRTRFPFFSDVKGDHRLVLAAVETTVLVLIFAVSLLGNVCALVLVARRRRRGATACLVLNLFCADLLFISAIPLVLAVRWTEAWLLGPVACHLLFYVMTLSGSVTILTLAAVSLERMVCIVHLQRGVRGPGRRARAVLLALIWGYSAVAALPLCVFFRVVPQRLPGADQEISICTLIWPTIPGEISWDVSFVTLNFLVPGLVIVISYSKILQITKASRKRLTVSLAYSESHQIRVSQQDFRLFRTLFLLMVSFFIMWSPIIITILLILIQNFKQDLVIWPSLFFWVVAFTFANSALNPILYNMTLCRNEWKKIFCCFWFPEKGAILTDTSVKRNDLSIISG
Summary of the method: (§2)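 Cryopreserved CHO FlpIn cells stably expressing human or mouse GPR120 were seeded 48 h before assay, serum-starved for 24 h, then held 2 h in HBSS/20 mM HEPES/0.01% BSA (pH 7.4) with 0.5% DMSO. DMR was read over a 10 min baseline and for 15 min after addition. Runs were in duplicate, 10 points, 16 μM to 0.8 nM final, as % of maximal control agonist.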

[3] = target: Free fatty acid receptor 1 (Mus musculus, UniProt Q76JU9); test: Agonist activity at mouse GPR40 expressed in HEK293 cells assessed as increase in intracellular calcium level after 5 mins by FLUO-4-AM dye-based FLIPR assay; format: functional, cell-based; summary of the method: as §1
[4] = target: T2, Free fatty acid receptor 4 (Homo sapiens, UniProt Q5NUL3); test: Agonist activity at human GPR120 expressed in CHO-FlpIn cells after 15 mins by DMR assay; format: cell-based; summary of the method: as §2
T2 sequence (Q5NUL3 whole entry): T1 sequence (whole entry)

[5] = Octanol-buffer partition coefficient, log D of the compound at pH 7.4 after 30 mins by LC-UV based shake-flask method

Chain of Free fatty acid receptor 1 (Mus musculus) (Q76JU9 whole entry): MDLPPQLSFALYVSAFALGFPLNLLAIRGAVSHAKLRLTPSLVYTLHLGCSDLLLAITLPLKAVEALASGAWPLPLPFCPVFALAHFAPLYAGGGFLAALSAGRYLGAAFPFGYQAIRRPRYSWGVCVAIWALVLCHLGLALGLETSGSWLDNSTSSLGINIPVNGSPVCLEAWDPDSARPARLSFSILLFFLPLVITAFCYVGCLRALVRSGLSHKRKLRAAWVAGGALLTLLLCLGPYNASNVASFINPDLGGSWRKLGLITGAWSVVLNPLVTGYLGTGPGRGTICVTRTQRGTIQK
Chain of Free fatty acid receptor 1 (Q76JU9 whole entry): as above

Row | SMILES | Efficacy [1] [%] | Efficacy [2] [%] | EC50 [3] [µM] | EC50 [4] [µM] | logD at 0.5 h [5]
1 | Cc1nn(-c2ccccn2)c2cc(-c3ccc([C@H]4C[C@@H]4C(=O)O)cc3)ccc12 [listing 1 of 2 here] | 10 | 95 | – | – | –
2 | C[C@@H](Cc1ccc(-c2ccc3cnn(-c4ccccn4)c3c2)cc1)C(=O)O | 31 | 100 | 3.8 | 4 | –
3 | Cc1nn(-c2ccccn2)c2cc(-c3ccc(CCC(=O)O)cc3)ncc12 | 86 | 78 | 9.2 | 2.6 | 1.6
4 | Cc1nn(-c2ccccn2)c2cc(-c3ccc([C@H]4C[C@H]4C(=O)O)cc3)ccc12 (racemic) | 81 | 9 | 19 | > 17 | –
5 | Cc1nn(-c2ccccn2)c2cc(-c3cccc(CC(=O)O)c3)ccc12 | – | 3 | – | > 17 | –
6 | Cc1nn(-c2ccccn2)c2cc(-c3ccc([C@H]4C[C@@H]4C(=O)O)cc3)ccc12 (racemic) [listing 1 of 2 here] | 6 | 87 | – | – | –
7 | Cc1nn(-c2ccccn2)c2cc(-c3ccc(C(C)CC(=O)O)cc3)ncc12 (configuration not stated) | 50 | 28 | 61 | 12 | –
8 | Cc1nn(-c2ccccn2)c2cc(-c3ccc(CC(C)(C)C(=O)O)cc3)ccc12 | 18 | 79 | > 100 | 4.1 | –
9 | Cc1cc(-c2ccc(CCC(=O)O)cc2)cc2c1cnn2-c1ccccn1 | 82 | 70 | 2.6 | 4.6 | 2.6
10 | Cc1nn(-c2ccccn2)c2cc(-c3cccc(CCC(=O)O)c3)ccc12 | 0 | 28 | > 100 | > 17 | –
11 | C[C@H](Cc1ccc(-c2ccc3cnn(-c4ccccn4)c3c2)cc1)C(=O)O | 18 | 88 | > 100 | 4.3 | –
12 | O=C(O)CCc1ccc(-c2ccc3c(OCc4ccccc4)nn(-c4ccccn4)c3c2)cc1 | 81 | 2 | 1.3 | > 17 | –
13 | Cc1nn(-c2ccccn2)c2cc(-c3ccc(CC(=O)O)cc3)ccc12 | – | 8 | – | > 17 | –
14 | Cc1nn(-c2ccccn2)c2cc(-c3ccc([C@@H]4C[C@H]4C(=O)O)cc3)ccc12 | 2 | 26 | > 100 | > 17 | –

Continued, values first:

Row | Efficacy [1] [%] | Efficacy [2] [%] | EC50 [3] [µM] | EC50 [4] [µM] | logD at 0.5 h [5] | SMILES
15 | 105 | 113 | 1.5 | 0.6 | 2.9 | Cc1nn(-c2ccccn2)c2cc(-c3ccc(CCC(=O)O)cc3F)ccc12
16 | 117 | 128 | 2.1 | 0.26 | – | Cc1nn(-c2ccccn2)c2cc(-c3ccc(CCCC(=O)O)cc3)ccc12
17 | – | – | > 100 | 0.85 | – | Cc1nn(-c2ccccn2)c2cc(-c3ccc([C@H]4C[C@@H]4C(=O)O)cc3)ccc12 (racemic) [listing 2 of 2 here]
18 | – | – | > 100 | 0.69 | – | Cc1nn(-c2ccccn2)c2cc(-c3ccc([C@H]4C[C@@H]4C(=O)O)cc3)ccc12 [listing 2 of 2 here]
19 | 113 | 78 | 19 | 2 | 2.2 | N#Cc1cc(-c2ccc(CCC(=O)O)cc2)cc2c1cnn2-c1ccccn1
20 | 62 | 82 | 8.2 | 0.72 | 2.4 | COc1cc(CCC(=O)O)ccc1-c1ccc2c(C)nn(-c3ccccn3)c2c1
21 | 47 | 80 | 6.1 | 2.4 | 2.2 | Cc1nn(-c2ccccn2)c2cc(-c3ccc(CCC(=O)O)cc3C#N)ccc12
22 | 106 | 114 | 4.5 | 0.99 | 2.4 | O=C(O)CCc1ccc(-c2ccc3cnn(-c4ccccn4)c3c2)cc1
23 | 95 | 107 | 1.4 | 0.64 | – | Cc1nn(-c2ccccn2)c2cc(-c3ccc(CCC(=O)O)cc3)ccc12
